Entries after “also recorded” stand apart in the source; their conditions may differ. Values belong to the molecule of their own block, whether it stands above or below them.
Assays:
[1] = system: HT-1080 transplanted tumors (CD13 positive expression); test: T1WI MRI of HT-1080 tumor-bearing mice, T/NT ratio; format: in vivo, human fibrosarcoma in BALB/c nude mice
[2] = system: HT-1080 transplanted tumors; test: tumor size on transverse MRI, HT-1080; format: in vivo, human fibrosarcoma in BALB/c nude mice
How it was run: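 8-week BALB/c nude mice (~25 g, SPF) bore right-axillary HT-1080 xenografts from 5 × 10^6 cells. At ~1 cm, mice got Gd-labeled probe (200 µg i.p.) and 3.0T T1WI MRI with a small-animal coil (TR 200 ms, TE 2.46 ms, 3 mm slices). Test compound was then given at 0.5 mg/kg/day i.p. for 7 days, with repeat MRI on day 8. Groups were compared by one-way ANOVA.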

[3] = system: HT-29 transplanted tumors; test: tumor size on transverse MRI, HT-29; format: in vivo, human colorectal adenocarcinoma in BALB/c nude mice
APN/CD13 = test: immunohistochemistry of APN/CD13 expression in HT-1080 transplanted tumors; format: in vivo, human fibrosarcoma in BALB/c nude mice; conditions: ubenimex 0.5 mg/kg/day i.p., one week / 7 days
How it was run: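 HT-1080 cells, grown in DMEM with 10% FBS at 37 °C and 5% CO2, were inoculated at 5 × 10^6 cells into the right axilla of 8-week BALB/c nude mice. Tumors reached about 1 cm. Test compound was given at 0.5 mg/kg/day i.p. for 7 days. After the day-8 MRI, tumors were harvested, formaldehyde-fixed for 48 h, paraffin-embedded, cut at 5 μm and immunostained for APN/CD13.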

[4] = proton relaxivity measurement; format: physicochemical; conditions: 128 MHz, 298 K
[5] = system: HT-29 transplanted tumors (CD13 negative expression); test: T1WI MRI of HT-29 tumor-bearing mice, T/NT ratio; format: in vivo, human colorectal adenocarcinoma in BALB/c nude mice
CD13 receptor = CD13 receptor (Homo sapiens, UniProt P15144); test: competitive cell binding assay; conditions: HT-1080 cells, 0.01 to 60.00 µM
CD13 receptor, sequence (P15144 whole entry): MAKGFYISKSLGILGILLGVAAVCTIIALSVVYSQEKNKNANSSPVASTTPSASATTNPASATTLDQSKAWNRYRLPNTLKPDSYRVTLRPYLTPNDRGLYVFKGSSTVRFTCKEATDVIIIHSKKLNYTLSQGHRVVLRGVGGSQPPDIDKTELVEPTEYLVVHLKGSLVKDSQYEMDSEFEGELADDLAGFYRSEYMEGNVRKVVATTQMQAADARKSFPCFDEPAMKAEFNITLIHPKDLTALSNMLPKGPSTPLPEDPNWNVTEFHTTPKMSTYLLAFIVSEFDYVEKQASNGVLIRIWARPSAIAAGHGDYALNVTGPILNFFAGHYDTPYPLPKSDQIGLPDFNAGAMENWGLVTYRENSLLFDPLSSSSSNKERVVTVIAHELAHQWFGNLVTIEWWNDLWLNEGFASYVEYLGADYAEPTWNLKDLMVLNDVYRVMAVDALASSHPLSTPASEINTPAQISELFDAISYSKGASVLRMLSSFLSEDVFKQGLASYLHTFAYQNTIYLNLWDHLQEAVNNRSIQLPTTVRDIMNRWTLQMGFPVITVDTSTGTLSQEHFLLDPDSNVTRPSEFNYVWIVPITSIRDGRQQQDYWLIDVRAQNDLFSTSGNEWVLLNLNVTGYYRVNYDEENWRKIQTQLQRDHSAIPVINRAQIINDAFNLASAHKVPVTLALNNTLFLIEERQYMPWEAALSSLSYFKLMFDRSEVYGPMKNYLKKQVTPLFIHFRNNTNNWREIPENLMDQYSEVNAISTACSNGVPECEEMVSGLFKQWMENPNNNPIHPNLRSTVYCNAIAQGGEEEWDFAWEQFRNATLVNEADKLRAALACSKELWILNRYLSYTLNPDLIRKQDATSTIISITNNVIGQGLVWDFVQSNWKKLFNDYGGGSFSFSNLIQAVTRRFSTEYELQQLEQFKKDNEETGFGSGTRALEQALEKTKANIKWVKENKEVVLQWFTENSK

Molecule: CC(C)C[C@H](NC(=O)[C@@H](O)[C@H](N)Cc1ccccc1)C(=O)O [ubenimex]
change in T/NT ratio after treatment ([1]; ubenimex 0.5 mg/kg/day i.p., 7 days, MRI on the 8th day): decreased significantly | change of tumor size (sum of long and short diameters) ([2]; 7 days of ubenimex treatment): not changing significantly | sum of the long and short diameters of the tumor, before treatment ([2]; HT-1080, n = 5, before ubenimex, P = 0.39 before vs after): 3.1 ± 0.1 cm | sum of the long and short diameters of the tumor, after one week ([3]; HT-29, after one week, P = 0.001 vs before): 3.5 ± 0.2 cm | sum of the long and short diameters of the tumor, before ([3]; HT-29, before, P = 0.001 vs after one week): 2.9 ± 0.1 cm | expression of APN/CD13 in HT-1080 grafts after treatment (APN/CD13): decreased significantly; also recorded: markedly reduced

proton relaxivity R1 [4]: 4.0 mM^− 1S^− 1 | time of peak T/NT value post-injection ([1]; HT-1080 xenografts, i.p. injection, T/NT value-time curve): 1 h | time of peak T/NT value post-injection ([5]; HT-29 xenografts, i.p. injection, T/NT value-time curve): 1 h
Molecule: O=C([O-])CN1CCN(CC(=O)[O-])CCN(CC(=O)O)CCN(CC(=O)[O-])CC1.[Gd+3] [Gd-DOTA]
T/NT of HT-1080 xenografts (treated or untreated) compared with HT-29 xenografts ([1]; Gd-DOTA, 1 h post-injection): no significant difference in T/NT values | tumor signal intensity on T1WI ([1]; HT-1080 xenograft, intraperitoneal injection, before treatment): high signal intensity | tumor signal intensity on T1WI ([5]; HT-29 xenograft, intraperitoneal injection, before treatment): high signal intensity

Molecule: DOTA-G3CNGRC
inhibition of 99mTc-DOTA-G3CNGRC binding to the CD13 receptor (CD13 receptor): inhibited by DOTA-G3CNGRC in a dose-dependent manner

From PMC12215967 (Scientific Reports, 2025)
